Screens (PubChem BioAssay)
Most compounds without a hit are left out; they make up all but 5.7% or so of the library.
Calb FLC = C. albicans growth inhibition with fluconazole, primary screen, CaCi-2 strain, Alamar Blue fluorescence. C. albicans CaCi-2 (fluconazole-resistant clinical isolate) + fluconazole, 48 h. growth inhibition, % (test concentration not listed). 300,000 tested, 0.57% active;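 active = growth inhibition above about 58% in most replicates, limit read from the data, passing the limit was not always enough; inconclusive = exactly half the replicates above a set limit; inactive = most replicates below a set limit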;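 also: all wells also contain fluconazole at 8 µg/ml as a sub-toxic cotreatment; 0% = median of DMSO wells and 100% = median of geldanamycin control wells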
Mdm2 MdmX PPI = inhibitors of human Mdm2-MdmX association, primary screen, cell-based, luminescence, split luciferase, SaOS-2, uHTS | Protein Mdm4 (Homo sapiens) + E3 ubiquitin-protein ligase Mdm2 (Homo sapiens), … | SaOS-2 split-luciferase Mdm2/MdmX complementation | inhibition, % at 8 µM | 330,000 tested, 3% active;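 active = inhibition of at least 50% at 8 µM in the primary screen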
Target sequence (O15151 whole entry, looked up): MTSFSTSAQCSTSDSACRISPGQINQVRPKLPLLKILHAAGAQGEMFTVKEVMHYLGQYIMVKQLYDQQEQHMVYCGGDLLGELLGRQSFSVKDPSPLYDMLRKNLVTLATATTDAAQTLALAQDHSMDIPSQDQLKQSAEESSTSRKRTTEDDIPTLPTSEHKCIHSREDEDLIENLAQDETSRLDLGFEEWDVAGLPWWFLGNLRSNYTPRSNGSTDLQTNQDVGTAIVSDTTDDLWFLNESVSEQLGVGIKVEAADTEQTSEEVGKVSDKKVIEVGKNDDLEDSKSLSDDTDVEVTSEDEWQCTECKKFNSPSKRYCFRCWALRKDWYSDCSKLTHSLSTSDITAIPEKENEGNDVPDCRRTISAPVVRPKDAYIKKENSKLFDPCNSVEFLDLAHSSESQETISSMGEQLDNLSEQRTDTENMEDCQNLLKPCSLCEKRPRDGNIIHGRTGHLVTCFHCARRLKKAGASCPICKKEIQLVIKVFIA
Target sequence (Q00987 whole entry, looked up): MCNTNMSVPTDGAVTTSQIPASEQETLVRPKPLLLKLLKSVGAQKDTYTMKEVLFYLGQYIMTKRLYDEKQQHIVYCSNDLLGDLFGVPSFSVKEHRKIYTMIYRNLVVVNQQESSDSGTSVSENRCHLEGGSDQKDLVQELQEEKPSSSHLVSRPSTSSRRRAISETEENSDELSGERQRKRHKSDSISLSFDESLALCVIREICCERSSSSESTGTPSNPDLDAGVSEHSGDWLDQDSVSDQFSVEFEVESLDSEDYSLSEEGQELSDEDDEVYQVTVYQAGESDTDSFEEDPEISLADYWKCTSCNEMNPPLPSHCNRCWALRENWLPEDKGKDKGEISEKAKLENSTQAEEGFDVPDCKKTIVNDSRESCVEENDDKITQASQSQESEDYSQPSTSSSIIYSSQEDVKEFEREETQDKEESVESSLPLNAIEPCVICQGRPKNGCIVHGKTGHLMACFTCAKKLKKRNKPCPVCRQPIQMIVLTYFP
Beta apoptosis = inhibitors of cytokine-induced beta cell apoptosis, primary screen, luminescence; INS-1E cytokine-induced death, ATP luminescence, 48 h; percent of positive-control rescue, neutral wells zero; protection from apoptosis, % (test concentration not listed); 300,000 tested, 0.8% active;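 active = Every replicate reaches about 75%, or at least half do and their mean reaches it too, limit read from the data; inconclusive = At least half of replicates reach the limit but their mean does not; inactive = Under half of replicates reach the limit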;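 also: 0% = cytokine-treated negative control wells and 100% = positive control rescue; higher means more ATP so stronger rescue from cytokine killing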
CSC inhib = cancer stem cell viability inhibitors, primary screen, luminescence; cancer stem cell-like cells viability; 300,000 tested, 1.1% active; inhibition, % at 7.5 µM; in the data active = inhibition above about 75%; inconclusive = no clear call, values can overlap the other calls; tested in HMLE shEcad cells
T cruzi repl = inhibitors of intracellular T. cruzi growth, primary screen, luminescence, NIH3T3 host cells. T. cruzi beta-gal in NIH3T3, 90 h. inhibition, % (no concentration beside the values). 300,000 tested, 1.4% active. AID 1885, 2009;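 active = mean inhibition across valid replicates above about 55%, limit read from the data; inconclusive = mean below that limit but half or more replicates reach it; inactive = mean below it, under half of replicates reach it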;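 also: signal also drops with host cell toxicity which is not excluded here; 0% = plate median of DMSO wells and 100% = zero luminescence signal; higher percent means less beta-gal luminescence so fewer parasites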
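Test system: β-gal T. cruzi (Tulahuen C4) inside NIH/3T3 cells / Quantity: 5,000 cells/well / Measured by: luminescence from GalScreen with 0.05% NP40, read after 60 min / Medium: DMEM plus 2% FBS / Measure: parasite load inhibition, % / Reagent: Tulahuen C4 trypomastigotes, 5000/well / Schedule: co-culture of at least 90 h after 3 h attachment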
SKKanGAS inh = S. pyogenes SKKanGAS growth inhibitors in kanamycin, primary screen, streptokinase expression inhibitor project, SKKanGAS strain, BacTiter-Glo luminescence; 300,000 tested, 1.3% active; inhibition, % at 7.5 µM; 6 h;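 active = mean replicate score, as percent of positive control median, at least 50; inconclusive = mean below 50 but one replicate at or above 50; inactive = mean and every replicate below 50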;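 also: strain carries kanamycin resistance gene driven by streptokinase promoter and grows in 40 µg/ml kanamycin; loss of luminescence reflects streptokinase promoter inhibition or plain growth inhibition; 0% = median of DMSO wells and 100% = positive control at its reference dose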
Mdm2-MdmX conf = Mdm2-MdmX complex disruptors, retested hits, confirmation, luminescence, single concentration | shares compounds with Mdm2 MdmX PPI | inhibition, % at 8 µM | 10,000 tested, 55% active | Mdm2-MdmX binding, luminescent assay | AID 489028, 2010; in the data active = inhibition above about 40%
Full FLuc ctr = full-length luciferase signal inhibition, confirmation, counter-screen for Mdm2/MdmX interaction inhibitor project, cell-based, single concentration, SaOS-2; shares compounds with Mdm2 MdmX PPI; 6,200 tested, 77% active; SaOS-2 full-length luciferase counterscreen, luminescence; AID 504607, 2011; inhibition, % at 8 µM;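 active = mean inhibition at 8 µM reaching about 37%, which flags the compound as non-specific, limit read from the data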;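 also: p53-null SaOS-2 cells with luciferase driven by a doxycycline-inducible promoter; compound on cells about two nights before reading with doxycycline added after day one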
* hit, by the source's call; ? = inconclusive; / = no result given.

SMILES | Calb FLC | Mdm2 MdmX PPI | Beta apoptosis | CSC inhib | T cruzi repl | SKKanGAS inh | Mdm2-MdmX conf | Full FLuc ctr
Cc1cc2c(cc1C)C(c1ccccc1OC(C)C)CC(=O)N2 (stereo not given) | 19 | 57* | 41 | 96* | 11 | 6 | 55* | 43*
O=S(=O)(CC(CN1CCCC1)N1CCCC1)c1ccc2ccccc2c1 (stereo not given) | -3 | 75* | -3 | 7 | 10 | 2 | 85* | 56*
CCOC(=O)C(C)(C)N(Cc1ccc(C)cc1)S(=O)(=O)c1ccc(Cl)c([N+](=O)[O-])c1 | -1 | 96* | -11 | -2 | 10 | -7 | 66* | 71*
CCCn1c(N2CCN(CC(=O)c3c(C)n(C)c4ccc(OC)cc34)CC2)nc2c1c(=O)[nH]c(=O)n2C | -2 | 55* | / | / | 16 | 19 | 22 | /
CCCCn1c(NC(=O)c2ccccc2Cl)c(C#N)c2nc3ccccc3nc21 | -1 | 58* | 19 | 59 | 15 | 39 | 24 | /
COc1cc(C(=O)Nc2cccc(NC(=O)c3ccccc3)c2)cc(OC)c1OC | -7 | 29 | / | 0 | -15 | -9 | / | /
O=C(NCc1cccnc1)C(=O)NCC(c1ccco1)N1CCN(c2ccccc2)CC1 (stereo not given) | ? | -49 | -5 | -18 | -21 | -10 | / | /
COc1cc(/C=C2\SC(=S)N(C(C(=O)O)c3ccccc3)C2=O)cc(OC)c1OC (stereo not given) | 8 | -6 | -4 | 16 | -15 | 15 | / | /
COc1cccc(/C=C2\SC(=S)N(CCCC(=O)N3CCCC3)C2=O)c1 | -1 | 84* | -34 | -1 | 1 | 4 | 46* | 35
Cc1ccc2nc(SCC(=O)Nc3cccnc3Cl)[nH]c2c1 | / | -12 | 0 | -5 | / | / | / | /
OC(c1cc(C(F)(F)F)nc2c(C(F)(F)F)cccc12)C1CCCCN1 (stereo not given) | / | 100* | 45 | 72 | / | / | 89* | 36
O=C(NNC(=S)Nc1ccc(Cl)c(Cl)c1)c1ccccn1 | 102* | 79* | 78* | 109* | 62* | 102* | 84* | 48*
COc1ccc(C2CC(=O)N(C)c3ccccc3S2)cc1 (stereo not given) | ? | 68* | -10 | -3 | -3 | 4 | 47* | 97*
COc1ccccc1CNS(=O)(=O)c1ccc(S(=O)(=O)NC2CC2)cc1 | 3 | -14 | -3 | / | 16 | 2 | / | /
Cc1cccc(CNc2ncnc3ccc(-c4ccoc4)cc23)c1 | / | 79* | -16 | 1 | / | / | 64* | 24
COc1ccc(-c2c([C@H]3[C@H]4C=CC[C@@H](C)[C@@H]4C(=O)N3Cc3ccccc3)ccc3ccccc23)cc1OC | -6 | 71* | 33 | 45 | 40 | 22 | 20 | /
CC1CN(c2ccc(S(=O)(=O)N3CCCC3)cn2)CC(C)O1 (stereo not given) | -1 | -20 | -5 | -24 | -6 | -4 | / | /
Oc1ccccc1CNc1ccc(Br)cn1 | 2 | 78* | -11 | 7 | -7 | 8 | 68* | 29
CC(C)CCn1c(Sc2nc3ccccc3o2)nc2c1c(=O)[nH]c(=O)n2C | 35 | 61* | -10 | 20 | 16 | 4 | 46* | 41*
COc1ccc(NC(C)c2ccccc2)cc1 (stereo not given) | 3 | / | / | / | -8 | 18 | / | /
COc1ccc(-c2nnc(-c3ccc(F)cc3)o2)cc1 | -5 | -116 | 0 | -1 | -17 | -15 | / | /
CCOc1ccccc1OCCCC(=O)NNC(=O)c1nn(C)c(=O)c2ccccc12 | / | -5 | -5 | / | / | / | / | /
CC(C)c1cc(C(=O)N2CCCC(CCC(=O)N3CCN(c4ccccn4)CC3)C2)no1 (stereo not given) | -6 | 13 | -10 | 26 | 14 | 12 | / | /
COC(=O)c1c(-c2ccc(OC)cc2)sc2ccc(N3CCOCC3)cc12 | / | 57* | 8 | 43 | / | / | -13 | /
COCc1cc(C)nc(Oc2ccccc2)c1C#N | -4 | -3 | -2 | 10 | 3 | 1 | / | /
SMILES | Calb FLC | Mdm2 MdmX PPI | Beta apoptosis | CSC inhib | T cruzi repl | SKKanGAS inh | Mdm2-MdmX conf | Full FLuc ctr
COc1cc(C#Cc2c(-c3cncn3C)n(C)c3ccc(Br)cc23)cc(OC)c1 | / | 75* | 3 | / | / | / | -3 | /
N#Cc1ccccc1NC(=O)c1ccccc1OCC(=O)Nc1ccc2c(c1)oc1ccccc12 | -2 | 62* | 5 | 11 | 61* | 3 | 11 | /
CCOC(=O)c1ccc(NC(=O)Nc2ccc(Cl)cn2)cc1 | -11 | -15 | 2 | / | 16 | -16 | / | /
COc1ccc(-c2ccc(OC)c([C@H]3[C@H]4C=CC[C@@H](C)[C@@H]4C(=O)N3Cc3ccccc3)c2)cc1OC | 1 | 58* | 16 | 61 | 33 | 30 | -10 | /
COc1ccc(OCC(=O)Nc2ccncc2)cc1 | -2 | -19 | 2 | -9 | 22 | -3 | / | /
CSc1cc(-c2ccccc2)n(Cc2c(Cl)cccc2Cl)c(=O)c1C#N | -6 | 66* | 2 | 59 | -23 | 0 | 51* | 69*
O=C(Nc1cc(F)ccc1F)N1CCN(c2ccnc3cc(Cl)ccc23)CC1 | 0 | 23 | 12 | 1 | 12 | -3 | / | /
COc1c(Cl)cc(Cl)cc1/C=C/C(=O)c1ccc(NC(=O)c2cccs2)cc1 | 10 | 99* | 23 | 103* | 43 | 26 | 95* | 59*
COc1cc2c(cc1OC)CN(c1nc(CN3CCCCC3)nc3sc4c(c13)CCCC4)CC2 | 14 | 53* | 32 | 21 | 49 | 6 | 44* | 62*
Cc1ccc(C(=O)Nc2ccccn2)cc1S(=O)(=O)N1CCOCC1 | -7 | 13 | -1 | -15 | 1 | 4 | / | /
O=C1OCCC1Sc1nnc(-c2ccc(Cl)cc2Cl)o1 (stereo not given) | 1 | 77* | 3 | -4 | 1 | -17 | 62* | 49*
